Source: ChEMBL document CHEMBL1157054, “Design, synthesis and biological evaluation of indane-2-arylhydrazinylmethylene-1,3-diones and indol-2-aryldiazenylmethylene-3-ones as beta-amyloid aggregation inhibitors” (Eur J Med Chem, 2010)
pIC50: −log10 of the molar value. Active and inactive are the calls of the source. No cut-off for these calls is given here.

Experiment: Inhibition of amyloid beta (1 to 40) aggregation assessed as inhibition of fibril formation by thioflavin T fluorescent dye assay
In short: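 ThT fluorimetric assay on HFIP-pretreated Aβ1-40, 30 µM in PBS pH 7.4 containing 2% HFIP and 10% DMSO, incubated 2 h at 25 °C. Fluorescence read after mixing with 25 µM ThT (phosphate pH 6.0), ex 440/em 485 nm, blank-corrected vs inhibitor-free aggregation. IC50 from 5-7 concentrations tested in triplicate, three independent experiments.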

pIC50	SMILES
5.44	Cc1ccc(/N=N/C=C2Nc3ccccc3C2=O)cc1
4.74	O=C1C(=CNNc2cccc(Cl)c2)C(=O)c2ccccc21
4.64	CC(C)c1ccc(/N=N/C=C2Nc3ccc(Br)cc3C2=O)cc1
4.46	O=C1C(=C/N=N/c2ccccc2)Nc2ccc(Br)cc21
4.49	O=C1C(=CNNc2ccccc2Cl)C(=O)c2ccccc21
5.85	CC(C)c1ccc(/N=N/C=C2Nc3ccccc3C2=O)cc1
4.29	Cc1ccc(/N=N/C=C2Nc3ccc(Br)cc3C2=O)cc1
4.64	O=C1C(=CNNc2ccc(Cl)cc2)C(=O)c2ccccc21
4.64	COc1ccc2[nH]cc(/C=N\Nc3ccc(Cl)cc3)c2c1
4.89	O=C1C(=C/N=N/c2ccccc2Cl)Nc2ccccc21
4.74	CC(C)c1ccc(NNC=C2C(=O)c3ccccc3C2=O)cc1
5.06	O=C1C(=C/N=N/c2ccccc2)Nc2ccccc21
5.36	O=C1C(=C/N=N/c2cccc(Cl)c2)Nc2ccc(Br)cc21
5.60	O=C1C(=C/N=N/c2cccc(Cl)c2)Nc2ccccc21
5.11	O=C1C(=C/N=N/c2ccccc2Cl)Nc2ccc(Br)cc21

SMILES	pIC50
O=c1c(O)c(-c2ccc(O)c(O)c2)oc2cc(O)cc(O)c12 [QUERCETIN]	6.10

Experiment: Inhibition of amyloid beta (1 to 40) aggregation assessed as inhibition of fibril formation at 100 uM by thioflavin T fluorescent dye assay
In short: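 Aβ1-40 (HFIP-treated, lyophilized) at 30 µM in PBS (0.01 M, NaCl 0.1 M, pH 7.4) with 2% HFIP and 10% DMSO, test compound 100 µM; triplicate incubations, 2 h at 25 °C. Sample mixed with 25 µM ThT in 0.025 M phosphate pH 6.0; fluorescence ex 440/em 485 nm. Percent inhibition = 100 − [(Fi − Fb)/F0]×100, blank-corrected against free Aβ aggregation.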

inhibition [%]	SMILES
44	Cc1ccc(NNC=C2C(=O)c3ccccc3C2=O)cc1
20	O=C1C(=C/N=N/c2ccc(Cl)cc2)Nc2ccc(Br)cc21
49	O=C1C(=CNNc2ccccc2)C(=O)c2ccccc21
38	O=c1c(=NNc2ccc(Cl)cc2)c(=O)c2ccccc12
33	O=C1C(=C/N=N/c2ccc(Cl)cc2)Nc2ccccc21
23	O=C1C(=C/N=N/c2ccc(Cl)c(Cl)c2)Nc2ccc(Br)cc21
44	O=C1CCC(=O)C1=CNNc1ccc(Cl)cc1

Experiment: Inhibition of amyloid beta (1 to 40) aggregation assessed as inhibition of protofibril formation after 3 days
In short: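 Aβ1-40 (30 µM) with compound at 50 µM in 0.217 M phosphate buffer pH 8.0, 10% ethanol, incubated at 37 °C up to 7 days; aliquots taken at time points, applied to carbon-coated grids, negatively stained with 2% uranyl acetate, imaged by TEM at 60 kV, 60,000-fold magnification; qualitative fibril/protofibril assessment.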

inhibition	SMILES
Active	CC(C)c1ccc(/N=N/C=C2Nc3ccccc3C2=O)cc1
